Measurements published in article PMC6497404 (Vaccine, 2019).

Tests used:
[1] = tested on: BALB/c mice; assay: Serum antibody ELISA after immunization with antigen-pulsed dendritic cells; format: in vivo, mouse; conditions: after first booster; mimotope-pulsed DCs i.p.; sera diluted 1:200
In short: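 Female BALB/c mice, 5–7 weeks old. Bone-marrow DCs pulsed with peptide antigen (1 μM) on day 6, matured with PGE₂ (10⁻⁷M) plus LPS (2 μg/ml) for 24h from day 7, washed on day 9. 5 × 10⁵ DCs in DPBS given i.p., with i.p. boosts of fresh pulsed DCs without adjuvant at days 14 and 28. Controls received DCs or DPBS. Sera diluted 1:200 and tested by ELISA.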

[2] = tested on: C. albicans SC5314 (disseminated candidiasis in BALB/c mice); assay: Active vaccination; format: in vivo, Candida albicans; conditions: mimotope-pulsed DCs; lethal i.v. challenge; extended observation

HYKTYGGYW [PS31]
Antibody ELISA titers in immune sera against the mimotope [1]: highest

SWYEGLRLI [PS55]
Protection against disseminated candidiasis (mimotope vaccination) [2]: neither of the two other mimotopes PS55 or PS76 induced protection

SYLTTGGFW [PS28]
Antibody ELISA titers in immune sera against the mimotope [1]: highest

WVPPGSWYL [PS2]
Antibody ELISA titers in immune sera against the mimotope [1]: highest

YRQFVTGFW [PS76]
Protection against disseminated candidiasis (mimotope vaccination) [2]: neither of the two other mimotopes PS55 or PS76 induced protection
